Tests used:
[1] = Binding constant dissolved in DMSO against hematin receptor at pH 7.4 (HEPES Buffer) upon incubation at 37 degree C
Method in brief: (§1)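 Hemin from 1.2 mM DMSO stock diluted to ~12 μM in 40% aqueous DMSO, 0.02 M HEPES, apparent pH 7.4–7.5 (monomeric hematin). Drug serial dilutions mixed with heme in microplate wells, 30 min incubation at the stated temperature, absorbance at 405 nm (Soret). Reference wells without heme subtract drug absorbance. Triplicate readings; log K by nonlinear least-squares fit, 1:1 heme–drug model.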

[2] = Dose (diphosphate) present in DMSO required to inhibit Plasmodium berghei N/13 infected mice (Mus musculus) administered subcutaneously 3-4 hr after infection on day 1 and then twice daily on days 2 and 3; assay type: functional; details: sc, read-out: ID50 (the source's name)
Method in brief: (§2)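 MF1 mice inoculated iv with 2×10^7 P. berghei N/13 parasitized erythrocytes. Drug given sc as five injections over 72 h in olive oil/DMSO (96:4) or saline/DMSO (96:4). Parasitemia read at 72 h on Leishman-stained tail blood smears, 4–8 mice per dose, 2–8 dose levels. ID50 is the dose giving 50% inhibition versus concurrent vehicle-treated mice.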

[3] = Binding constant dissolved in DMSO against hematin receptor at pH 7.4 (HEPES Buffer) upon incubation at 42 degree C; method in brief: as §1
Plasmodium falciparum = assay: In vitro inhibition of Plasmodium falciparum K1; assay type: functional
Method in brief: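 Synchronized, mostly ring-stage P. falciparum K1 at 1.0% parasitemia in RPMI 1640 with 25 mM HEPES pH 7.4 and 32 mM NaHCO3. Drug from DMSO stock, final DMSO ≤0.01%. Culture 24 h at 37 °C under 17% O2/3% CO2/80% N2, then 18–24 h with [3H]hypoxanthine. Incorporation counted by scintillation after filter harvest; IC50 reported.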

[4] = Binding constant dissolved in DMSO against hematin receptor at pH 7.4 (HEPES Buffer) upon incubation at 30 degree C; method in brief: as §1
[5] = Dose (dihydrochloride) present in DMSO required to inhibit Plasmodium berghei NY infected mice (Mus musculus) administered intraperitoneally; assay type: functional; details: ip, read-out: ID50 (the source's name)
Method in brief: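 MF1 mice infected iv with 2×10^7 P. berghei NY parasitized erythrocytes. Dosing ip, five injections over 72 h, in Water for Injections BP/DMSO (96:4). Parasitemia counted on Leishman-stained tail smears at 72 h, groups of 4–8 mice. ID50 derived from 2–8 dose levels relative to vehicle-treated controls.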

[6] = Dose present in DMSO required to inhibit Plasmodium berghei N/13 infected mice (Mus musculus) administered subcutaneously 3-4 hr after infection on day 1 and then twice daily on days 2 and 3; assay type: functional; details: sc, read-out: ID50 (the source's name); method in brief: as §2
[7] = Dose (dihydrochloride) present in DMSO required to inhibit Plasmodium berghei N/13 infected mice (Mus musculus) administered subcutaneously; assay type: functional; details: sc, read-out: ID50 (the source's name); method in brief: as §2
Plasmodium berghei = assay: In vivo 50% inhibition of parasitaemia in Plasmodium berghei infected mice (Mus musculus) by oral dose; assay type: functional; details: read-out: ID50 (the source's name)
Method in brief: (§3)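 P. berghei-infected MF1 mice (2×10^7 parasitized erythrocytes iv). Drug in Water for Injections BP/DMSO (98:2) at 65 and 199 μM in drinking water, ad libitum; daily volume drunk measured to calculate dose. Parasitemia on Leishman-stained tail smears at 72 h, 4–8 mice per group. ID50 is 50% inhibition versus vehicle-treated mice.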

[8] = Dose of the compound (hydrochloride) required to inhibit Plasmodium berghei Plasmodium berghei N/13 parasitemia by 50%; assay type: functional; details: read-out: ID50 (the source's name); method in brief: as §3
[9] = Binding constant dissolved in DMSO against hematin receptor at pH 7.4 (HEPES Buffer) upon incubation at 23 degree C; method in brief: as §1

Log K [1]	Log K [3]	IC50 (Plasmodium falciparum) [nM]	Log K [4]	Log K [9]	SMILES	ED50 [2] [µmol/kg]	ED50 [5] [µmol/kg]	ED50 [6] [µmol/kg]	ED50 [7] [µmol/kg]	ED50 (Plasmodium berghei) [µmol/kg]	ED50 [8] [µmol/kg]
5.4	5.3	230	5.4		CCN(CC)CCCC(C)Nc1ccnc2cc(Cl)ccc12 (stereo not given) [CHLOROQUINE]	8.3					
5.1	5.8	170	5.4	6.1	Clc1ccc2c(Nc3cccc(Nc4ccnc5cc(Cl)ccc45)c3)ccnc2c1 [METAQUINE]		3.2	1.5	2.9	25	2.4

— ChEMBL document CHEMBL1141156, “Mapping antimalarial pharmacophores as a useful tool for the rapid discovery of drugs effective in vivo: design, construction, characterization, and pharmacology of metaquine” (2005)
